“And” between values parts separate entries of the source, which are not always exact repeats. Equal values may be shown once.
Experiments:
Format in all cases: toxicity, cell-based
[1] = test system: U2OS; assay: Multiplex assay against U2OS; settings: human, 10 µM, compound concentration 10 uM
Procedure, shortened: (§1)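 Tubulin, mitochondrial-mass and membrane-permeability phenotypes are per cents of healthy-nucleus cells. Cells were gated by CellPathfinder machine learning into Hoechst high-intensity objects or normal cells, normal cells into healthy, pyknosed or fragmented nuclei, and pyknosed cells into mitotic or apoptotic. Before that, live cells stained at seeding with Hoechst33342, BioTracker Green Microtubule Cytoskeleton Dye, MitoTracker Red and Annexin V Alexa Fluor 680 were imaged on a CQ1 microscope at 37°C and 5% CO2 after compound addition.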

[2] = test system: Fibroblast; assay: Multiplex assay against human fibroblast; settings: 10 µM, compound concentration 10 uM; procedure, shortened: as §1
[3] = test system: HEK-293T; assay: Multiplex assay against HEK293T; settings: human, 10 µM, compound concentration 10 uM; procedure, shortened: as §1

Which “Population Apoptotic (%)” value ([1]; 12 h, replicate 1) does the source give for `CCC(=O)N1CCN(c2ccc(-n3c(=O)ccc4cnc5ccc(-c6cnc7ccccc7c6)cc5c43)cc2C(F)(F)F)CC1` [TORIN1] here?
The value was 68% and 85%.

And the “Population Healthy Nuclei (%)” value ([1]; 12 h, replicate 1)?
Its value is 55%.

And the “Population Normal (%)” value ([1]; 12 h, replicate 1)?
The value was 98% and 96%.

What about the “Total Cell Count” value ([1]; 12 h, replicate 1) of the same compound?
Its value is 288 and 258.

And the “Population Apoptotic (%)” value ([1]; 12 h, replicate 2)?
Its value is 76% and 92%.

And the “Population Healthy Nuclei (%)” value ([1]; 12 h, replicate 2)?
Its value is 71% and 61%.

And the “Total Cell Count” value ([1]; 12 h, replicate 2)?
Its value is 109 and 101.

What about the “Population Apoptotic (%)” value ([1]; 24 h, replicate 1) of the same compound?
Its value is 77% and 84%.

And the “Population Healthy Nuclei (%)” value ([1]; 24 h, replicate 1)?
The value was 54% and 55%.

And the “Population Normal (%)” value ([1]; 24 h, replicate 1)?
Its value is 98% and 96%.

What about the “Total Cell Count” value ([1]; 24 h, replicate 1) of the same compound?
The value was 287 and 256.

What about the “Population Apoptotic (%)” value ([1]; 24 h, replicate 2) of the same compound?
The value was 73% and 83%.

And the “Population Healthy Nuclei (%)” value ([1]; 24 h, replicate 2)?
Its value is 72%.

And the “Population Normal (%)” value ([1]; 24 h, replicate 2)?
Its value is 97%.

And the “Total Cell Count” value ([1]; 24 h, replicate 2)?
The value was 115 and 106.

What about the “Population Apoptotic (%)” value ([1]; 48 h, replicate 1) of the same compound?
Its value is 78% and 72%.

And the “Population Healthy Nuclei (%)” value ([1]; 48 h, replicate 1)?
Its value is 44% and 39%.

What about the “Population Normal (%)” value ([1]; 48 h, replicate 1) of the same compound?
Its value is 93% and 97%.

What about the “Total Cell Count” value ([1]; 48 h, replicate 1) of the same compound?
The value was 300 and 270.

What about the “Population Apoptotic (%)” value ([1]; 48 h, replicate 2) of the same compound?
The value was 82% and 81%.

What about the “Total Cell Count” value ([1]; 48 h, replicate 2) of the same compound?
Its value is 147 and 123.

What about the “Population Healthy Nuclei (%)” value ([2]; 12 h, replicate 1) of the same compound?
The value was 60% and 61%.

And the “Population Mitotic Cells (%)” value ([2]; 12 h, replicate 1)?
The value was 72% and 76%.

And the “Population Normal (%)” value ([2]; 12 h, replicate 1)?
The value was 94% and 95%.

What about the “Population Tubulin-Different-Phenotype (%)” value ([2]; 12 h, replicate 1) of the same compound?
The value was 62% and 53%.

And the “Total Cell Count” value ([2]; 12 h, replicate 1)?
The value was 155 and 135.

What about the “Population Healthy Nuclei (%)” value ([2]; 12 h, replicate 2) of the same compound?
Its value is 44%.

And the “Population Mitotic Cells (%)” value ([2]; 12 h, replicate 2)?
The value was 65% and 66%.

And the “Population Normal (%)” value ([2]; 12 h, replicate 2)?
The value was 90%.

What about the “Population Tubulin-Different-Phenotype (%)” value ([2]; 12 h, replicate 2) of the same compound?
The value was 64%.

What about the “Total Cell Count” value ([2]; 12 h, replicate 2) of the same compound?
Its value is 131 and 150.

And the “Population Healthy Nuclei (%)” value ([2]; 24 h, replicate 1)?
Its value is 64%.

What about the “Population Mitotic Cells (%)” value ([2]; 24 h, replicate 1) of the same compound?
Its value is 66% and 50%.

And the “Population Normal (%)” value ([2]; 24 h, replicate 1)?
Its value is 96% and 94%.

And the “Population Tubulin-Different-Phenotype (%)” value ([2]; 24 h, replicate 1)?
The value was 62% and 48%.

And the “Total Cell Count” value ([2]; 24 h, replicate 1)?
The value was 137 and 135.

What about the “Population Healthy Nuclei (%)” value ([2]; 24 h, replicate 2) of the same compound?
The value was 57% and 45%.

What about the “Population Mitotic Cells (%)” value ([2]; 24 h, replicate 2) of the same compound?
Its value is 56% and 77%.

What about the “Population Normal (%)” value ([2]; 24 h, replicate 2) of the same compound?
Its value is 93% and 95%.

What about the “Population Tubulin-Different-Phenotype (%)” value ([2]; 24 h, replicate 2) of the same compound?
The value was 59% and 60%.

What about the “Total Cell Count” value ([2]; 24 h, replicate 2) of the same compound?
Its value is 128 and 150.

And the “Population Healthy Nuclei (%)” value ([2]; 48 h, replicate 1)?
The value was 72% and 71%.

What about the “Population Mitotic Cells (%)” value ([2]; 48 h, replicate 1) of the same compound?
Its value is 50%.

And the “Population Normal (%)” value ([2]; 48 h, replicate 1)?
The value was 96% and 97%.

What about the “Population Tubulin-Different-Phenotype (%)” value ([2]; 48 h, replicate 1) of the same compound?
The value was 67% and 54%.

What about the “Total Cell Count” value ([2]; 48 h, replicate 1) of the same compound?
Its value is 127 and 124.

And the “Population Healthy Nuclei (%)” value ([2]; 48 h, replicate 2)?
Its value is 62% and 46%.

What about the “Population Mitotic Cells (%)” value ([2]; 48 h, replicate 2) of the same compound?
Its value is 46%.

What about the “Population Normal (%)” value ([2]; 48 h, replicate 2) of the same compound?
Its value is 95% and 98%.

And the “Population Tubulin-Different-Phenotype (%)” value ([2]; 48 h, replicate 2)?
The value was 61% and 77%.

And the “Total Cell Count” value ([2]; 48 h, replicate 2)?
The value was 136 and 147.

And the “Population Apoptotic (%)” value ([3]; 12 h, replicate 1)?
Its value is 71% and 67%.

And the “Population Healthy Nuclei (%)” value ([3]; 12 h, replicate 1)?
Its value is 76% and 71%.

What about the “Population Membrane Permeable-Phenotype (%)” value ([3]; 12 h, replicate 1) of the same compound?
The value was 0%.

And the “Population Mitochondria Different-Phenotype (%)” value ([3]; 12 h, replicate 1)?
Its value is 78% and 76%.

And the “Population Normal (%)” value ([3]; 12 h, replicate 1)?
Its value is 88%.

And the “Population Tubulin-Different-Phenotype (%)” value ([3]; 12 h, replicate 1)?
The value was 40%.

What about the “Total Cell Count” value ([3]; 12 h, replicate 1) of the same compound?
The value was 373 and 299.

What about the “Population Apoptotic (%)” value ([3]; 12 h, replicate 2) of the same compound?
Its value is 51% and 57%.

And the “Population Healthy Nuclei (%)” value ([3]; 12 h, replicate 2)?
Its value is 79%.

And the “Population Mitochondria Different-Phenotype (%)” value ([3]; 12 h, replicate 2)?
Its value is 87%.

What about the “Population Mitotic Cells (%)” value ([3]; 12 h, replicate 2) of the same compound?
The value was 48% and 42%.

What about the “Population Normal (%)” value ([3]; 12 h, replicate 2) of the same compound?
Its value is 92%.

What about the “Population Tubulin-Different-Phenotype (%)” value ([3]; 12 h, replicate 2) of the same compound?
The value was 37%.

What about the “Total Cell Count” value ([3]; 12 h, replicate 2) of the same compound?
Its value is 266 and 321.

And the “Population Apoptotic (%)” value ([3]; 24 h, replicate 1)?
The value was 45%.

What about the “Population Healthy Nuclei (%)” value ([3]; 24 h, replicate 1) of the same compound?
The value was 75% and 74%.

What about the “Population Membrane Permeable-Phenotype (%)” value ([3]; 24 h, replicate 1) of the same compound?
Its value is 0%.

What about the “Population Mitochondria Different-Phenotype (%)” value ([3]; 24 h, replicate 1) of the same compound?
The value was 75% and 81%.

And the “Population Mitotic Cells (%)” value ([3]; 24 h, replicate 1)?
Its value is 46% and 54%.

And the “Population Normal (%)” value ([3]; 24 h, replicate 1)?
Its value is 86% and 90%.

What about the “Population Tubulin-Different-Phenotype (%)” value ([3]; 24 h, replicate 1) of the same compound?
Its value is 43% and 44%.

And the “Total Cell Count” value ([3]; 24 h, replicate 1)?
The value was 337 and 289.

What about the “Population Apoptotic (%)” value ([3]; 24 h, replicate 2) of the same compound?
The value was 44% and 58%.

What about the “Population Mitochondria Different-Phenotype (%)” value ([3]; 24 h, replicate 2) of the same compound?
The value was 82% and 86%.

And the “Population Mitotic Cells (%)” value ([3]; 24 h, replicate 2)?
The value was 55% and 41%.

What about the “Population Normal (%)” value ([3]; 24 h, replicate 2) of the same compound?
The value was 77% and 71%.

What about the “Population Tubulin-Different-Phenotype (%)” value ([3]; 24 h, replicate 2) of the same compound?
The value was 33% and 57%.

What about the “Total Cell Count” value ([3]; 24 h, replicate 2) of the same compound?
Its value is 225 and 283.

What about the “Population Apoptotic (%)” value ([3]; 48 h, replicate 1) of the same compound?
The value was 56% and 69%.

What about the “Population Healthy Nuclei (%)” value ([3]; 48 h, replicate 1) of the same compound?
The value was 70% and 72%.

And the “Population Membrane Permeable-Phenotype (%)” value ([3]; 48 h, replicate 1)?
The value was 0%.

What about the “Population Mitochondria Different-Phenotype (%)” value ([3]; 48 h, replicate 1) of the same compound?
The value was 77% and 75%.

What about the “Population Mitotic Cells (%)” value ([3]; 48 h, replicate 1) of the same compound?
The value was 43%.

What about the “Population Normal (%)” value ([3]; 48 h, replicate 1) of the same compound?
The value was 73% and 80%.

And the “Population Tubulin-Different-Phenotype (%)” value ([3]; 48 h, replicate 1)?
Its value is 47% and 35%.

What about the “Total Cell Count” value ([3]; 48 h, replicate 1) of the same compound?
The value was 292 and 275.

And the “Population Apoptotic (%)” value ([3]; 48 h, replicate 2)?
The value was 68% and 58%.

And the “Population Healthy Nuclei (%)” value ([3]; 48 h, replicate 2)?
Its value is 56%.

What about the “Population Membrane Permeable-Phenotype (%)” value ([3]; 48 h, replicate 2) of the same compound?
Its value is 1%.

And the “Population Mitochondria Different-Phenotype (%)” value ([3]; 48 h, replicate 2)?
The value was 80% and 82%.

And the “Population Mitotic Cells (%)” value ([3]; 48 h, replicate 2)?
Its value is 41%.

What about the “Population Normal (%)” value ([3]; 48 h, replicate 2) of the same compound?
The value was 38% and 36%.

What about the “Population Tubulin-Different-Phenotype (%)” value ([3]; 48 h, replicate 2) of the same compound?
Its value is 37% and 58%.

And the “Total Cell Count” value ([3]; 48 h, replicate 2)?
The value was 235 and 234.

From ChEMBL document CHEMBL5058577, “EUbOPEN Chemogenomics Library 2 (Multiplex)” (2022)
